The text below walks through data of PMC3018326 (Proteins, 2010).

The assay addresses T1, TcFPPS (Trypanosoma cruzi, UniProt Q95WL3).
T1 sequence (Q95WL3 1-362): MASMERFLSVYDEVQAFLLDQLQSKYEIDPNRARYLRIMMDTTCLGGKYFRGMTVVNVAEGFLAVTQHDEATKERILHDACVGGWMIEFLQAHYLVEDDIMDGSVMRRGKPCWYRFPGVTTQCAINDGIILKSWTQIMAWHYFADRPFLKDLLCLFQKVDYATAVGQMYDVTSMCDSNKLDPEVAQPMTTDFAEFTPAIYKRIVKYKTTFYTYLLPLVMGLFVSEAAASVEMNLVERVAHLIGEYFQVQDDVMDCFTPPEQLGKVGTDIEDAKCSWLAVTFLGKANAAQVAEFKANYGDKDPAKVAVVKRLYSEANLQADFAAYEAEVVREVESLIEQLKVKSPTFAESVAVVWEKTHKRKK
The experiment in a line: isothermal titration calorimetry, two-sequential-site fit. In kind it is binding. The method in brief:
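TcFPPS carried an N-terminal His-tag, was expressed in E. coli BL21(DE3), and was purified by Ni-affinity and gel filtration. Protein at 22.5 μM was dialyzed into 20 mM HEPES pH 7.5, 1 M NaCl, 2 mM MgCl2, 2 mM TCEP. Test compound at 250 μM in the same buffer was injected (10 μL) every 300 s at 26°C. Dilution heats were subtracted and the first injection excluded. Isotherms were fitted to a two-sequential-site model.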
On the technique in general: In ITC the heat of successive injections is recorded.
As for `O=P(O)(O)C(O)(Cc1cnc2ccccn12)P(=O)(O)O` [261A, minodronate], the Kd (commonly the constant that tells how readily two partners part at equilibrium) was 10.9 nM.

In turn, `O=P(O)(O)C(O)(Cc1cccnc1)P(=O)(O)O` [Ris, risedronate] had a Kd of 66.7 nM. Consider `O=P(O)(O)C(O)(Cn1ccnc1)P(=O)(O)O` [91B, zoledronate], for which the dissociation constant Kd is 28.6 nM.
